FLuc act counter = firefly luciferase counter-screen for stimulation assays | P08659 | ATPlite luciferase biochemical, luminescence, 10 min; 0 = ATP-free wells, 1 = DMSO control | activation factor at 10 µM | 200,000 tested, under 10 active;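 active = luciferase activation factor, scaled between plate controls, of at least 2 with compound at 10 µM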
Target sequence (P08659 whole entry, looked up): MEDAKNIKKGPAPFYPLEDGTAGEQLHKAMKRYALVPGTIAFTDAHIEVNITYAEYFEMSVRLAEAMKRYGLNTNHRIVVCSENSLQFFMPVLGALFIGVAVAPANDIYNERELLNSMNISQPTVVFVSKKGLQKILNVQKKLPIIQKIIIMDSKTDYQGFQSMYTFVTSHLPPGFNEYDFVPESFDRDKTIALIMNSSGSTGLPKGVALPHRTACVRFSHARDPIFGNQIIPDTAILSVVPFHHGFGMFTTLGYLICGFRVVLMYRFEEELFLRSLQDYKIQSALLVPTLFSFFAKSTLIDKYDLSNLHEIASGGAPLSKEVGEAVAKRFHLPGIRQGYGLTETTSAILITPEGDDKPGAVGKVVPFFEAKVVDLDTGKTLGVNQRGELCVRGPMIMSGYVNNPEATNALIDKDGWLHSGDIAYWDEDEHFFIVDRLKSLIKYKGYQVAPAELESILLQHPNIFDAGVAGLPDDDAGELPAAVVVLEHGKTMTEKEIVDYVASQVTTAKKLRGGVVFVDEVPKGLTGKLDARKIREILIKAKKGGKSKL
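Assay system – cell-free luciferase reagent · Medium – PBS-based ATP solution · Dosing – test compounds dosed from 2 mM stocks in 100% DMSO · Timing – 10 min, room temperature · Technique – light output (luminescence) · Measure – luminescence gain marking luciferase activators · Controls – No-ATP low control, compound-free enzyme-plus-ATP high control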
FLuc inh counter = Photinus pyralis luciferase inhibition counter-screen; P08659; ATPLite firefly luciferase biochemical luminescence, 10 min; inhibition, % at 10 µM; 200,000 tested, 1.5% active;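 active = inhibition above about 50% when tested at 10 µM, limit read from the data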
STAT1 activator = increases IFN-gamma driven STAT1 reporter signal; NIH 3T3 STAT1-luciferase reporter, luminescence; 100% = IFN-gamma alone, no compound; activation (% of control), % at 5.5 µM; 200,000 tested, 2.6% active;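 active = activation above the screen-wide mean activation plus 3 SD, cut at about 130% in these data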
NF-kB neuron act = compounds increasing NF-kB expression in human neuronal cells; NF-kB reporter expression; stronger effect = higher value; fold change at 12.5 µM; 190,000 tested, 1.6% active; AID 1239; in the data active = fold change above about 3.3
APP 5'UTR act = APP 5'UTR luciferase reporter activation; SH-SY5Y APP 5'UTR luciferase reporter, luminescence; zero percent = DMSO vehicle wells; activation, % at 2 µM; 190,000 tested, 1% active; AID 1276;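 active = activation above a set limit, based on mean plus 3 SD of controls, cut at about 140% in these data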
STAT1 act conf = confirmation of STAT1 signaling activators; shares compounds with STAT1 activator; NIH 3T3 STAT1-luciferase reporter, IFN-gamma potentiation, luminescence; 100% = IFN-gamma EC80 alone, no compound; activation (% of control), % at 5.7 µM; 1,200 tested, 97% active; AID 1262;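 active = activation above a set limit carried over from the earlier primary STAT1 screen, cut at about 140% in these data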
NFkB act STAT1ct = activates NF-kappaB, counter-screen to STAT1 activators; 1,200 tested, 43% active; shares compounds with STAT1 activator; activation (% of control), % at 5.7 µM; HEK293T NF-kB luciferase reporter, TNF-alpha stimulated, luminescence; 100% = TNF-alpha with vehicle only;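 active = activation above the mean of solvent-only control wells plus 3 SD, set per campaign, cut at about 130% in these data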;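 note: TNF-alpha given at a submaximal dose yielding about 80% of full reporter signal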
STAT3 act 2 = activates human STAT3, counter-screen to STAT1 activators; 1,200 tested, 46% active; U3A cells STAT3-luciferase reporter, IL-6, luminescence; cells lack STAT1; 100 = IL-6 alone, no compound effect; activation (% of control), % at 5.7 µM; shares compounds with STAT1 activator; AID 1316;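 active = activation above the solvent-only control well mean plus 3 SD, set per plate batch, cut at about 110% in these data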;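 note: higher means more STAT3 reporter activation so hits are non-selective activators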
Each line names hits and unclear results; the compound was inactive in the other large screens (follow-up assays come after a bar, where shown). In the library only some 4.3% were active in any assay of this set; here they are far more common.

O=C(Oc1cccc(Nc2ncnc3ccccc23)c1)c1ccccc1Cl	none
O=C(CCS(=O)(=O)c1ccccc1)Nc1ccc(-c2nc3ccccc3s2)cc1	STAT1 activator 165, NF-kB neuron act 7.2, APP 5'UTR act 170 | STAT1 act conf 240 | NFkB act STAT1ct inactive | STAT3 act 2 inactive
Cn1cccc1C(=O)C(=O)Nc1cc(Cl)cc(Cl)c1	none
CN(C)/C=C1\C(=O)N(c2ccc([N+](=O)[O-])cc2)N=C1c1ccccc1	STAT1 activator 184 | STAT1 act conf 173 | NFkB act STAT1ct inactive | STAT3 act 2 120
CCN(CC)CC(=O)Nc1nc(-c2ccc(Cl)cc2)cs1	none
COc1cccc(-n2c(=O)c3c(C)c(C(=O)N(C)C)sc3n(CC(=O)NCC3CCCO3)c2=O)c1 (stereo unspecified)	none
Cc1ccc(NC(=O)Nc2ccc3c(c2)nc(C)n3C)cc1C	STAT1 activator 171, NF-kB neuron act 4.8 | STAT1 act conf 194 | NFkB act STAT1ct 137 | STAT3 act 2 inactive
CSc1nc(N(C)C)nc(N2CC(=O)N(CCNS(=O)(=O)c3ccc(C)cc3)C2=N)n1	none (no result: APP 5'UTR act)
CCOC(=O)Nc1ccc2c(C)cc(=O)oc2c1	none
Cc1ccc(OCC(=O)N2CCc3ccccc32)cc1	FLuc inh counter 78, STAT1 activator 155, APP 5'UTR act 156 | STAT1 act conf 192 | NFkB act STAT1ct 134 | STAT3 act 2 inactive
Clc1ccc(-c2nnc(C3CCCCC3)o2)cc1	none
Cc1ccc(/C=N/NC(=O)c2ccncc2)o1	none
CN(C)c1ccc(N=C/C=C2/N(C)c3ccccc3C2(C)C)cc1	STAT1 activator 173, APP 5'UTR act 164 | STAT1 act conf inactive | NFkB act STAT1ct inactive | STAT3 act 2 inactive
CN1/C(=C\C=N\O)C(C)(C)c2ccccc21	none
Cc1ccc(S(=O)(=O)N2CCN(c3ccc(C(=O)N4CCOCC4)cc3[N+](=O)[O-])CC2)cc1	none
Cc1ccnc(NC(=O)Nc2ccc(Br)cc2Cl)c1	STAT1 activator 168, APP 5'UTR act 165 | STAT1 act conf 257 | NFkB act STAT1ct inactive | STAT3 act 2 inactive
O=C(Nc1ccc2oc(-c3ccccc3Cl)nc2c1)c1ncn[nH]1	STAT1 activator 156, NF-kB neuron act 5.1 | STAT1 act conf 204 | NFkB act STAT1ct inactive | STAT3 act 2 114
COc1ccc2c(c1OC)C(=O)OC2Nc1nc(-c2cc3ccccc3oc2=O)cs1 (stereo unspecified)	STAT1 activator 182, NF-kB neuron act 6.7, APP 5'UTR act 153 | STAT1 act conf 195 | NFkB act STAT1ct inactive | STAT3 act 2 inactive
Brc1ccccc1OCCOc1cccc2cccnc12	none
COc1ccc2c(COC(=O)CNC(=O)C34CC5CC(CC(C5)C3)C4)cc(=O)oc2c1	none
CC1CC1C(=O)Nc1ccc(-c2ccccc2)cc1 (stereo unspecified)	STAT1 activator 155, NF-kB neuron act 3.3 | STAT1 act conf 162 | NFkB act STAT1ct inactive | STAT3 act 2 inactive
Clc1ccc(-n2nnc(-c3cccnc3)n2)cc1Cl	STAT1 activator 159 | STAT1 act conf 149 | NFkB act STAT1ct inactive | STAT3 act 2 inactive
c1ccc2cc(OCc3nc4ccccc4[nH]3)ccc2c1	FLuc inh counter 73, STAT1 activator 163, NF-kB neuron act 5.1, APP 5'UTR act 184 | STAT1 act conf 200 | NFkB act STAT1ct inactive | STAT3 act 2 inactive
Cc1oc(C(=O)O)cc1COc1ccc2c3c(c(=O)oc2c1C)CCC3	none
N/C(=N\OC(=O)COc1ccc(Cl)cc1Br)c1ccncc1	STAT1 activator 157, NF-kB neuron act 5.8 | STAT1 act conf 198 | NFkB act STAT1ct 142 | STAT3 act 2 122
CC(C)CC(=O)Nc1ccc(-c2nc3ccccc3c(=O)o2)cc1	none
Fc1ccccc1CSc1nnc(-c2cccnc2)o1	STAT1 activator 161, NF-kB neuron act 3.5 | STAT1 act conf 147 | NFkB act STAT1ct inactive | STAT3 act 2 inactive
COc1ccc(OC)c(CN2CCN(Cc3cccc4ccccc34)CC2)c1	none
Cc1cc(C(=O)CSc2nc3ccccc3[nH]2)c(C)n1Cc1ccco1	STAT1 activator 165, APP 5'UTR act 214 | STAT1 act conf 209 | NFkB act STAT1ct inactive | STAT3 act 2 inactive
CCCN(CCC)c1ncnc2c1cnn2-c1ccc(OC)cc1	STAT1 activator 162, APP 5'UTR act 137 | STAT1 act conf 249 | NFkB act STAT1ct 145 | STAT3 act 2 inactive
Cc1ccc(N(C(=O)Cn2nnc(-c3ccc(F)cc3)n2)C(C(=O)NC(C)(C)C)c2ccncc2)cc1 (stereo unspecified)	none
CN(C)C(CNC(=S)Nc1ccc(Cl)cc1)c1cccnc1 (stereo unspecified)	none
CCOC(=O)c1sc2nc(-c3cccnc3)ccc2c1N	FLuc inh counter 77, STAT1 activator 176, NF-kB neuron act 8.2, APP 5'UTR act 156 | STAT1 act conf 251 | NFkB act STAT1ct 141 | STAT3 act 2 115
Cc1ccc(Nc2n[nH]c(C)c2[N+](=O)[O-])cc1C	STAT1 activator 191, NF-kB neuron act 7.7, APP 5'UTR act 210 | STAT1 act conf 239 | NFkB act STAT1ct 147 | STAT3 act 2 117
CC(=O)Nc1ccc(S(=O)(=O)Nc2cc(C)ccn2)cc1	none
N/C(=N\OC(=O)c1ccccc1Cl)c1ccncc1	FLuc inh counter 54, STAT1 activator 162 (no result: NF-kB neuron act) | STAT1 act conf 155 | NFkB act STAT1ct inactive | STAT3 act 2 inactive
CC1CCCCC1NCC(=O)NCc1ccc(F)cc1 (stereo unspecified)	none
CCC(CC)C(=O)Nc1cccc(C(=O)c2ccccc2)c1	none
CC(C)(C)C(=O)Nc1nc(-c2ccccc2)ns1	STAT1 activator 165, NF-kB neuron act 5.9, APP 5'UTR act 144 | STAT1 act conf 200 | NFkB act STAT1ct inactive | STAT3 act 2 inactive
CCOC(=O)c1sc2nc3c(cc2c1N)COC(C)(CC)C3 (stereo unspecified)	STAT1 activator 201, NF-kB neuron act 7.3, APP 5'UTR act 175 | STAT1 act conf 287 | NFkB act STAT1ct 146 | STAT3 act 2 inactive
CCOc1ccc(S(=O)(=O)n2cc(F)c(=O)[nH]c2=O)cc1	none
CCc1ccc(NC(=O)c2ccc3ncsc3c2)cc1	STAT1 activator 162, NF-kB neuron act 6.4, APP 5'UTR act 152 | STAT1 act conf 203 | NFkB act STAT1ct 138 | STAT3 act 2 inactive
C/C(=C1/C(=O)N(c2ccc([N+](=O)[O-])cc2)N=C1c1ccccc1)N(C)C	none
COc1ccc(C2CCCN2C(=O)Nc2ccccc2)cc1OC (stereo unspecified)	none
Cc1cccc(C(=O)N[C@H](C(=O)Nc2nc3ccc(S(C)(=O)=O)cc3s2)C(C)C)c1	none
CCCCn1nnnc1SCC(=O)c1ccc(C)c(C)c1	none
Cc1cc(=O)n2[nH]c(-c3cccnc3)nc2n1	none (no result: APP 5'UTR act)

Assay outcomes from PubChem.
